SMILES strings stand for the structures. pIC50: −log10 of the molar value.

The target of data set [1] is T1, hERG (KCNH2) (Homo sapiens, UniProt Q12809). Nature of the data set: Inhibition of hERG expressed in HEK293 cells at 10 uM by thallium flux assay relative to control. The following applies: HEK293 cells that express hERG.
A short description of data set [2]: Stability in human plasma assessed as compound remaining incubated upto 120 mins […] by LC-MS analysis. Type of data set: ADME, cell-free. The following applies: read-out: Stability. In short, it runs like this:
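Human plasma prewarmed to 37 °C and centrifuged; compound added at 37 °C. Samples taken at 0, 30, 60, 90 and 120 min, quenched into ice-cold methanol with internal standard, and measured by LC-MS as % remaining relative to 0 min. Duplicates; procaine as control.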

Data set [3] concerns the target Voltage-gated inwardly rectifying potassium channel KCNH2 (Homo sapiens, UniProt Q12809). The data set can be described thus: Inhibition of hERG transiently transfected in CHO cells at 10 uM at -100 mV holding potential by whole-cell patch clamp electrophysiology method. The data set is classed as toxicity, cell-based. Put shortly:
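hERG transiently expressed in CHO cells (eGFP co-transfection marker) and recorded by whole-cell patch clamp at 20–22 °C, 24 h post-transfection. […] Pipette (mM): 140 KCl, 2 MgCl2, 10 EGTA, 10 HEPES, 5 Mg-ATP. Protocol: 1 s steps from −80 to +60 mV, then 140 ms at −100 mV. Tail current at −100 mV read as I_drug/I_CTL with 10 μM drug; ≥3 cells.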

In data set [4] the target is T2, Potassium channel subfamily T member 1 (Homo sapiens, UniProt Q5JUK3).
T2 sequence (Q5JUK3 whole entry): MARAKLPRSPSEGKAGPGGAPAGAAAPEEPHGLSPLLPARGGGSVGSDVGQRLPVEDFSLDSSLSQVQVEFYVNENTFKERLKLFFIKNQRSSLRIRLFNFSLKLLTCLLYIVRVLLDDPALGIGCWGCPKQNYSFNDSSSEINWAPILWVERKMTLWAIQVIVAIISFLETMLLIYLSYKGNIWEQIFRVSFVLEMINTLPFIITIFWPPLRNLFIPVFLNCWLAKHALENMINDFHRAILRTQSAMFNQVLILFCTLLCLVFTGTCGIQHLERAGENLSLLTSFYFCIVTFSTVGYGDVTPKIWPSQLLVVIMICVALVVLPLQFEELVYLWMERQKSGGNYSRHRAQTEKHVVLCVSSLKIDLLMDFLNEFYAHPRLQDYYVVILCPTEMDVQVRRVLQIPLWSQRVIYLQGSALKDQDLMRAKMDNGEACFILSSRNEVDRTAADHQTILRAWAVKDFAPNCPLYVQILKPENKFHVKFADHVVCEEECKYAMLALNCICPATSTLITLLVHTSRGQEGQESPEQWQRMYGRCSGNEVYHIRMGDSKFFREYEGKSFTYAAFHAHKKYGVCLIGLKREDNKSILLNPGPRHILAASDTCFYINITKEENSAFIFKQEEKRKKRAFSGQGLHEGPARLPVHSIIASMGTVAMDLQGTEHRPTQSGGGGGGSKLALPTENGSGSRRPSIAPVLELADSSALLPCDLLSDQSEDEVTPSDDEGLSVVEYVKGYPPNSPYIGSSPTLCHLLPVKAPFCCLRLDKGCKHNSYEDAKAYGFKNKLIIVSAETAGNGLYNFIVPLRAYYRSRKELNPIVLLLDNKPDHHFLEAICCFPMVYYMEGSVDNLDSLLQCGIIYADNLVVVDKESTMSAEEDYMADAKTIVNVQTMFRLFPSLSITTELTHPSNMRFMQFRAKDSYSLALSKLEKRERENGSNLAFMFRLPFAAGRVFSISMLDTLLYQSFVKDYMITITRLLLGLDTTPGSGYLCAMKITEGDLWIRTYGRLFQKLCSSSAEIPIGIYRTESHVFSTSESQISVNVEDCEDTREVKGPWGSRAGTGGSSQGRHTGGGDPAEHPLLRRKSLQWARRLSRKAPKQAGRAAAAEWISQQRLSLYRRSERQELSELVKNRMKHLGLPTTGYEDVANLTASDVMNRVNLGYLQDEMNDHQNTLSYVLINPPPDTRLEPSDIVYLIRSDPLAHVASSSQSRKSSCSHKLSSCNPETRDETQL
Nature of the data set: Inhibition of human KCNT1 (98 to 354 residues) expressed in CHO cells assessed as reduction in thallium fluorescent signal incubated for 15 mins followed by LOX addition measured after 15 mins by FluxOR green dye based fluorescence analysis. Type of data set: cell-based.

Data set [5] concerns the target T1, hERG (KCNH2). Nature of the data set: Inhibition of hERG transiently transfected in CHO cells at 10 uM at -100 mV holding potential by whole-cell patch clamp electrophysiology method relative to control. Type of data set: toxicity, cell-based. The conditions noted are these: CHO cells transiently transfected with hERG.
Data set [6] in a line: Intrinsic clearance in human liver microsomes incubated upto 60 mins in presence of NADPH and UDPGA by LC-MS analysis. Type of data set: ADME, Microsome. The following applies: read-out: CLH.
In data set [7] the target is T3, Potassium channel subfamily T member 2 (Homo sapiens, UniProt Q6UVM3).
T3 sequence (Q6UVM3 whole entry): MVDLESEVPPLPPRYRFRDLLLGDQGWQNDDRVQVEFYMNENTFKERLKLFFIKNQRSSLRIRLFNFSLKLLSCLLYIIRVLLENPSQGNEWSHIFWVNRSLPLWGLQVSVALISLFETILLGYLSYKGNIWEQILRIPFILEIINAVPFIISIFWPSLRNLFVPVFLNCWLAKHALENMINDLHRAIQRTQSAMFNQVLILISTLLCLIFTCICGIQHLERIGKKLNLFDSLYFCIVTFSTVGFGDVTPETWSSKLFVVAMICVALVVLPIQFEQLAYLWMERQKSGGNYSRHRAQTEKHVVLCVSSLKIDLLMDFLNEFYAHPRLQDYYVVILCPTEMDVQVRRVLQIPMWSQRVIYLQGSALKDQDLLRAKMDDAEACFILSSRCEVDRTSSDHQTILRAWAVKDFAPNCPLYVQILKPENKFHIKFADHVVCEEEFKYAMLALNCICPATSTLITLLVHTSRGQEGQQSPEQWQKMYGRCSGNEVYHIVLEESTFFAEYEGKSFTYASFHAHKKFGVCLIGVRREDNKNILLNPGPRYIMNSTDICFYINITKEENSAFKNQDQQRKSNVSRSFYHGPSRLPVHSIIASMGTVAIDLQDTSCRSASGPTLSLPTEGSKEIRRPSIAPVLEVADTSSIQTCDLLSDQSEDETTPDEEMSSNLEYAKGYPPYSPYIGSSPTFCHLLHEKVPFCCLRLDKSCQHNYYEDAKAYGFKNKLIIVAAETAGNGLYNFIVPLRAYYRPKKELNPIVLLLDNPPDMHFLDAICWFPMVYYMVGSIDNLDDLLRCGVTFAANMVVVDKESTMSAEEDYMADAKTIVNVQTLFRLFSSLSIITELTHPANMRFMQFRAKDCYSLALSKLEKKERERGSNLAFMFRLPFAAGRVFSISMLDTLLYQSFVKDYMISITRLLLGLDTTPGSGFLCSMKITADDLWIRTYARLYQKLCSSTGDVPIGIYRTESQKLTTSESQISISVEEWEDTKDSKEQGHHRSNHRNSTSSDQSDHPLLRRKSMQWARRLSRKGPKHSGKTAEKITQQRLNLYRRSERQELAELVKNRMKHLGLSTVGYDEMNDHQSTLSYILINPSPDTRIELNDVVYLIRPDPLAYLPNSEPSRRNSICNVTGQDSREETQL
The data set can be described thus: Inhibition of human KCNT2 expressed in HEK cells at +60 mV holding potential by whole-cell patch clamp electrophysiology method. Type of data set: cell-based. In short, it runs like this:
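Human KCNT2 transiently expressed in HEK cells and recorded by whole-cell patch clamp at 20–22 °C, 24 h after transfection. Pipette (mM): 130 KCl, 10 NaCl, 10 HEPES, 5 EGTA, pH 7.3–7.4, with ATP omitted. Each cell received one perfused concentration; DMSO ≤0.3%. Current at the end of the depolarizing pulse was normalized and fitted to a binding isotherm with Hill coefficient; ≥6 determinations per point, mean ± SEM.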

The nature of data set [8]: Plasma protein binding in human at 10 uM incubated for 4 hrs by rapid equilibrium dialysis based LC-MS/MS analysis. The conditions noted are these: read-out: PPB. The data set is classed as ADME, cell-free.
Data set [9] addresses T1, hERG (KCNH2). Nature of the data set: Inhibition of hERG expressed in HEK293 cells at 10 uM by whole-cell patch clamp electrophysiology method relative to control. The data set is classed as toxicity, cell-based. The following applies: HEK293 cells that express hERG.

T1 sequence (Q12809 whole entry): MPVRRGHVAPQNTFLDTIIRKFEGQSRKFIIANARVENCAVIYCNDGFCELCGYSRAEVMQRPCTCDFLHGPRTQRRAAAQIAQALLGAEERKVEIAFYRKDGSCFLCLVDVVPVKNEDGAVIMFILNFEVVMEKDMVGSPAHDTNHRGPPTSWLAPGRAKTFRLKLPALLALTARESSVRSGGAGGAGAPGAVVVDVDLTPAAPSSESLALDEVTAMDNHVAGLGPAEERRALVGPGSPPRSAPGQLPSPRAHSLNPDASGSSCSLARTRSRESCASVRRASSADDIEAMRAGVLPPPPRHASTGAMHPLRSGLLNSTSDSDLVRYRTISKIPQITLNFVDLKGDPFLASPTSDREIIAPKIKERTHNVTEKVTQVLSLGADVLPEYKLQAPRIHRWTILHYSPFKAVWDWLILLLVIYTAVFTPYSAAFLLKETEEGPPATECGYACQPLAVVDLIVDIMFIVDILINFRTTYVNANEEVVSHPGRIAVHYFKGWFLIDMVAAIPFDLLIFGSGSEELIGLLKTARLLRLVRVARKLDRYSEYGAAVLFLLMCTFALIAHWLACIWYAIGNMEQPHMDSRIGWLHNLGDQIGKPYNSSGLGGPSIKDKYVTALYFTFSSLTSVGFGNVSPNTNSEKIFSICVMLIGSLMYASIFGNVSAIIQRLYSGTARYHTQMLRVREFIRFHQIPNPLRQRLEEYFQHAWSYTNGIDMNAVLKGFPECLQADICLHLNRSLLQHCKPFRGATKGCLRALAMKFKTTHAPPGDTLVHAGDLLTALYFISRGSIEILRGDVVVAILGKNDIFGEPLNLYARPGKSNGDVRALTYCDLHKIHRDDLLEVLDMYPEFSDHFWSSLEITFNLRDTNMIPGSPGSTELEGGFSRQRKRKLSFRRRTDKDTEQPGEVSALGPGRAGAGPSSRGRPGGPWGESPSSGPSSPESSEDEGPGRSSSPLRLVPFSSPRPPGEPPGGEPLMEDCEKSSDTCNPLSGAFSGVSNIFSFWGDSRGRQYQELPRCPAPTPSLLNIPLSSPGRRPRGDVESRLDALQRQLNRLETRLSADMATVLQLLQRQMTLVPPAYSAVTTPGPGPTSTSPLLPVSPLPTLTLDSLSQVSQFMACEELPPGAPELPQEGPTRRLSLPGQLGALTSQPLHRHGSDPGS
Sequence of Voltage-gated inwardly rectifying potassium channel KCNH2 (Q12809 whole entry): as above

The molecule `COc1ccc(Cl)cc1NC(=O)CN1CCN(S(=O)(=O)N2CCC(C)CC2)CC1` displayed an inhibition at 10 µM on hERG (KCNH2) [1] of 40%.

Regarding `CCOC(=O)[C@@H]1CS[C@@]2(C(=O)Nc3ccc(Br)cc32)N1C(=O)c1ccc(Cl)cc1`, the remaining at 2 h in data set [2] stood at 0%. The “inhibition (INH)” value in data set [3] is on record as “Not Active”.

`Oc1ccc2ccccc2c1CNCCc1c[nH]c2ccccc12`: the pIC50 in data set [4] is 5.06. For the same molecule, testing at 10 µM against hERG (KCNH2) [5] gave an inhibition of 30%.

On to `CC(C)(C)CNC(=O)Nc1ccc2c(c1)CCN2Cc1ccc(F)cc1`, for which, in data set [4], the pIC50 was 5.26. Also, 10 µM produced 30% inhibition on hERG (KCNH2) [5].

Consider `O=S(=O)(Nc1ccc2c(c1)CCN2Cc1ccc(C(F)(F)F)cc1C(F)(F)F)C1CCCCC1`, for which, in [6], the CLint scaled is under 1 mL/min/kg. The molecule further showed a pIC50 in data set [7] of 5.90. Besides, in [8], the fraction unbound at 4 h, 10 µM stood at 0.01. In [2], the remaining at 2 h is under 80%. Further, in data set [3], the “inhibition (INH)” value is “Not Active”.

For the molecule `O=C(Nc1cccc(C(F)(F)F)c1)c1ccc2nc(N3C(=O)c4ccccc4C3=O)sc2c1`, the inhibition at 10 µM against hERG (KCNH2) [9] came to 15%.

`Cc1cc(O)ccc1N/C=C/C(=O)c1ccccc1`: the inhibition at 10 µM against hERG (KCNH2) [9] was 15%.

In the case of `O=C(NCc1ccccc1)[C@H](Cc1c[nH]c2ccccc12)NCc1ccc(Oc2ccccc2)cc1`, in data set [6], the CLint scaled is under 80 mL/min/kg. The fraction unbound at 4 h, 10 µM in data set [8] came to 0.01. In data set [2], the remaining at 2 h was under 80%. In [3], the “inhibition (INH)” value was “Not Active”.

Values taken from ChEMBL document CHEMBL5512679, “In Silico Assisted Identification, Synthesis, and In Vitro Pharmacological Characterization of Potent and Selective Blockers of the Epilepsy-Associated KCNT1 Channel” (J Med Chem, 2024).
